{
  "source": "ChEMBL document CHEMBL5230168",
  "about": "“Design, synthesis, and biological evaluation of new arjunolic acid derivatives as anticancer agents” (RSC Med Chem, 2023)",
  "key": {"[1]": {"system": "PANC-1", "assay": "Synergistic cytotoxicity against human PANC-1 cells assessed as combination index at 0.47 uM incubated for 72 hrs in the presence of 23.5 uM gemcitabine by MTT assay", "assay_type": "functional"}, "[2]": {"system": "PANC-1", "assay": "Synergistic cytotoxicity against human PANC-1 cells assessed as combination index at 1.88 uM incubated for 72 hrs in the presence of 94 uM gemcitabine by MTT assay", "assay_type": "functional"}, "[3]": {"system": "PANC-1", "assay": "Induction of apoptosis in human PANC-1 cells assessed as late apoptotic cells at 0.94 uM incubated for 24 hrs by Annexin V-FITC/PI staining based flow cytometric analysis (reference value: 1.1%)", "assay_type": "functional", "summary_of_the_method": "(§1)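 PANC-1 seeded at 2 × 10^5 cells/well, grown 24 h, then treated 24 h. PI added just before flow cytometry. Quadrant percentages given as mean ± SD of three experiments. Untreated control.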"}, "[4]": {"assay": "Toxicity in Balb/c mouse assessed as ptosis at 50 to 100 mg/kg, ip measured upto 24 hrs by Irwin test", "assay_type": "organism-based", "conditions": "in vivo, dose 50-100 mg/kg", "summary_of_the_method": "(§2)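 Irwin primary observation in female Balb/c mice aged 7–8 weeks, 3 per group. Single i.p. doses of 0.01, 0.1, 1, 5, 10, 50 and 100 mg kg−1 in 0.2% HPMC in saline; vehicle controls observed in parallel, non-blind. Standardized grid including rectal temperature and pupil diameter scored at 15, 30, 60, 120 and 180 min and 24 h, with continuous watch over 0–15 min.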"}, "[5]": {"system": "PANC-1", "assay": "Induction of cell cycle arrest in human PANC-1 cells assessed as accumulation of cells at G0/G1 phase at 1.88 uM incubated for 24 hrs by PI staining based flow cytometric analysis (Rvb= 51.8 %)", "assay_type": "functional"}, "[6]": {"system": "PANC-1", "assay": "Induction of apoptosis in human PANC-1 cells assessed as viable cells at […] incubated for 24 hrs by Annexin V-FITC/PI staining based flow cytometric analysis (reference value: 89.8%)", "assay_type": "functional", "conditions": "read-out: Activity", "summary_of_the_method": "as §1"}, "[7]": {"assay": "Selectivity index, ratio of IC50 for cytotoxicity against human BJ cells to IC50 for cytotoxicity against human PANC-1", "assay_type": "toxicity, cell-based", "conditions": "BJ cells and PANC-1 cells, read-out: Ratio IC50", "summary_of_the_method": "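Selectivity index: BJ fibroblast IC50 over PANC-1 IC50, both from the 72 h MTT assay with 24 h pre-seeding (10 000 and 4000 cells/well). IC50 from three independent experiments.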"}, "[8]": {"assay": "Toxicity in Balb/c mouse assessed as decreased fear/startle at 50 to 100 mg/kg, ip measured upto 24 hrs by Irwin test", "assay_type": "organism-based", "conditions": "in vivo, dose 50-100 mg/kg", "summary_of_the_method": "as §2"}, "[9]": {"system": "NCI-H2170", "assay": "Cytotoxicity against human NCI-H2170 cells assessed as inhibition of cell growth incubated for 72 hrs by MTT assay", "assay_type": "functional, cell-based", "conditions": "NCI-H2170, 72 h", "summary_of_the_method": "(§3)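 Cells seeded per well (HT-29 4500, PANC-1 4000, SK-MEL-28 3200, A375 1200, A549 2500, H2170 and BJ 10 000) and left 24 h. They were then exposed to increasing concentrations for 72 h and incubated 1 h with MTT 0.5 mg mL−1. Formazan was dissolved in DMSO and absorbance read at 550 nm. IC50 from three independent experiments. Final DMSO ≤0.5%.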"}, "[10]": {"assay": "Toxicity in Balb/c mouse assessed as decrease of abdominal muscle tone at 50 to 100 mg/kg, ip measured upto 24 hrs by Irwin test", "assay_type": "organism-based", "conditions": "in vivo, dose 50-100 mg/kg", "summary_of_the_method": "as §2"}, "[11]": {"assay": "Toxicity in Balb/c mouse assessed as decrease in activity at 50 to 100 mg/kg, ip measured upto 24 hrs by Irwin test", "assay_type": "organism-based", "conditions": "in vivo, dose 50-100 mg/kg", "summary_of_the_method": "as §2"}, "[12]": {"system": "PANC-1", "assay": "Induction of apoptosis in human PANC-1 cells assessed as early apoptotic cells at 2.82 uM incubated for 24 hrs by Annexin V-FITC/PI staining based flow cytometric analysis (reference value: 5.2%)", "assay_type": "functional", "summary_of_the_method": "as §1"}, "[13]": {"system": "SK-MEL-28", "assay": "Cytotoxicity against human SK-MEL-28 cells assessed as inhibition of cell growth incubated for 72 hrs by MTT assay", "assay_type": "functional, cell-based", "conditions": "SK-MEL-28, 72 h", "summary_of_the_method": "as §3"}, "[14]": {"system": "PANC-1", "assay": "Induction of apoptosis in human PANC-1 cells assessed as necrotic cells at […] incubated for 24 hrs by Annexin V-FITC/PI staining based flow cytometric analysis (reference value: 3.9%)", "assay_type": "functional", "summary_of_the_method": "as §1"}, "[15]": {"system": "PANC-1", "assay": "Cytotoxicity against human PANC-1 cells assessed as inhibition of cell growth incubated for 72 hrs by MTT assay", "assay_type": "functional, cell-based", "conditions": "PANC-1, 72 h", "summary_of_the_method": "as §3"}, "[16]": {"system": "PANC-1", "assay": "Induction of apoptosis in human PANC-1 cells assessed as late apoptotic cells at […] incubated for 24 hrs by Annexin V-FITC/PI staining based flow cytometric analysis (reference value: 1.1%)", "assay_type": "functional", "summary_of_the_method": "as §1"}, "[17]": {"system": "PANC-1", "assay": "Induction of cell cycle arrest in human PANC-1 cells assessed as decrease in S phase cells at 1.88 uM incubated for 24 hrs by PI staining based flow cytometric analysis (Rvb= 19.8 %)", "assay_type": "functional", "set-up": "scale not given: the % may be the effect or the level left"}, "[18]": {"system": "PANC-1", "assay": "Synergistic cytotoxicity against human PANC-1 cells assessed as combination index at 0.94 uM incubated for 72 hrs in the presence of 47 uM gemcitabine by MTT assay", "assay_type": "functional"}, "[19]": {"assay": "Toxicity in Balb/c mouse assessed as transient observation of sole sign at 0.01 to 10 mg/kg, ip measured upto 24 hrs by Irwin test", "assay_type": "organism-based", "conditions": "in vivo, dose 0.01-10 mg/kg", "summary_of_the_method": "as §2"}, "[20]": {"assay": "Toxicity in Balb/c mouse assessed as hypothermia at 50 to 100 mg/kg, ip measured upto 24 hrs by Irwin test", "assay_type": "organism-based", "conditions": "in vivo, dose 50-100 mg/kg", "summary_of_the_method": "as §2"}},
  "data": [
    {"smiles": "CCOC(=O)[C@]12CCC(C)(C)C[C@H]1C1=CC[C@@H]3[C@@]4(C)C(C=O)=C[C@@](C)(CO)[C@@H]4CC[C@@]3(C)[C@]1(C)CC2", "values": [
      {"measurement": "CI", "setting": "[1]", "result": 0.98},
      {"measurement": "CI", "setting": "[2]", "result": 0.79},
      {"measurement": "Activity", "setting": "[3]", "result": 1.2, "unit": "%"},
      {"measurement": "Activity", "setting": "[4]", "result": "Toxic"},
      {"measurement": "Activity", "setting": "[5]", "result": 70.2, "unit": "%"},
      {"measurement": "viability", "setting": "[6]", "result": 91.7, "unit": "%"},
      {"measurement": "selectivity ratio", "setting": "[7]", "result": 6.5},
      {"measurement": "Activity", "setting": "[8]", "result": "Toxic"},
      {"measurement": "IC50", "setting": "[9]", "result": 1.33, "unit": "µM"},
      {"measurement": "Activity", "setting": "[10]", "result": "Toxic"},
      {"measurement": "Activity", "setting": "[11]", "result": "Toxic"},
      {"measurement": "Activity", "setting": "[12]", "result": 9.9, "unit": "%"},
      {"measurement": "IC50", "setting": "[13]", "result": 0.58, "unit": "µM"},
      {"measurement": "Activity", "setting": "[14]", "result": 2.3, "unit": "%"},
      {"measurement": "IC50", "setting": "[15]", "result": 0.47, "unit": "µM"},
      {"measurement": "Activity", "setting": "[16]", "result": 1.1, "unit": "%"},
      {"measurement": "Activity", "setting": "[17]", "result": 3.7, "unit": "%"},
      {"measurement": "CI", "setting": "[18]", "result": 0.86},
      {"measurement": "Activity", "setting": "[19]", "result": "Non-Toxic"},
      {"measurement": "Activity", "setting": "[20]", "result": "Toxic"}
    ]}
  ]
}
